Results published in ChEMBL document CHEMBL2434944, “Novel acetamidothiazole derivatives: synthesis and in vitro anticancer evaluation” (Eur J Med Chem, 2013).
pKi: −log10 of the molar value.

Columns and labels:
UACC-257 = assay: Growth inhibition of human UACC257 cells assessed as cell growth at 10^-5 M after 48 hrs by sulforhodamine B assay relative to control; assay type: functional; conditions: UACC-257, 48 h, read-out: Activity
Method in brief: (§1)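 NCI-60 single-dose screen, 10^-5 M final. Cells grown in RPMI 1640 with 5% FBS and 2 mM L-glutamine, seeded at 5,000–40,000 cells/well by doubling time. Preincubated 24 h at 37°C, 5% CO2. Compound in DMSO, diluted in medium with gentamicin, then 48 h exposure. Fixed with cold TCA, SRB stained, A515 read. Percent growth vs untreated control, time-zero plate corrected.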

SF-539 = assay: Growth inhibition of human SF539 cells assessed as cell growth at 10^-5 M after 48 hrs by sulforhodamine B assay relative to control; assay type: functional; conditions: SF-539, 48 h, read-out: Activity
Method in brief: (§2)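 NCI-60 single-dose screen at 10^-5 M. Cells grown in RPMI 1640 with 5% FBS and 2 mM L-glutamine, plated at 5,000–40,000 cells/well according to doubling time, and preincubated 24 h at 37°C, 5% CO2. Compound dissolved in DMSO and added. Exposure 48 h. Adherent cells fixed with cold TCA (10% final), suspension cells with 16% final TCA. Read-out is 0.4% SRB staining, dye solubilised in 10 mM Tris, absorbance at 515 nm. Percent growth is calculated against the time-zero plate and untreated control.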

DU-145 = assay: Growth inhibition of human DU145 cells assessed as cell growth at 10^-5 M after 48 hrs by sulforhodamine B assay relative to control; assay type: functional; conditions: DU-145, 48 h, read-out: Activity; method in brief: as §2
M14 = assay: Growth inhibition of human M14 cells assessed as cell growth at 10^-5 M after 48 hrs by sulforhodamine B assay relative to control; assay type: functional; conditions: M14, 48 h, read-out: Activity; method in brief: as §2
SW-620 = assay: Growth inhibition of human SW620 cells assessed as cell growth at 10^-5 M after 48 hrs by sulforhodamine B assay relative to control; assay type: functional; conditions: SW-620, 48 h, read-out: Activity; method in brief: as §1
ACHN = assay: Growth inhibition of human ACHN cells assessed as cell growth at 10^-5 M after 48 hrs by sulforhodamine B assay relative to control; assay type: functional; conditions: read-out: Activity; method in brief: as §2
MDA-MB-468 = assay: Growth inhibition of human MDA-MB-468 cells assessed as cell growth at 10^-5 M after 48 hrs by sulforhodamine B assay relative to control; assay type: functional; conditions: MDA-MB-468, 48 h, read-out: Activity; method in brief: as §2
UACC-62 = assay: Growth inhibition of human UACC62 cells assessed as cell growth at 10^-5 M after 48 hrs by sulforhodamine B assay relative to control; assay type: functional; conditions: UACC-62, 48 h, read-out: Activity; method in brief: as §1
SR = assay: Growth inhibition of human SR cells assessed as cell growth at 10^-5 M after 48 hrs by sulforhodamine B assay relative to control; assay type: functional; conditions: read-out: Activity; method in brief: as §1
TK-10 = assay: Growth inhibition of human TK10 cells assessed as cell growth at 10^-5 M after 48 hrs by sulforhodamine B assay relative to control; assay type: functional; conditions: TK-10, 48 h, read-out: Activity; method in brief: as §1
MCF7 = assay: Growth inhibition of human MCF7 cells assessed as cell growth at 10^-5 M after 48 hrs by sulforhodamine B assay relative to control; assay type: functional; conditions: MCF7, 48 h, read-out: Activity; method in brief: as §2
SK-MEL-28 = assay: Growth inhibition of human SK-MEL-28 cells assessed as cell growth at 10^-5 M after 48 hrs by sulforhodamine B assay relative to control; assay type: functional; conditions: SK-MEL-28, 48 h, read-out: Activity; method in brief: as §2
OVCAR-4 = assay: Growth inhibition of human OVCAR4 cells assessed as cell growth at 10^-5 M after 48 hrs by sulforhodamine B assay relative to control; assay type: functional; conditions: OVCAR-4, 48 h, read-out: Activity; method in brief: as §2
NCI-H460 = assay: Growth inhibition of human NCI-H460 cells assessed as cell growth at 10^-5 M after 48 hrs by sulforhodamine B assay relative to control; assay type: functional; conditions: NCI-H460, 48 h, read-out: Activity; method in brief: as §2
HOP-62 = assay: Growth inhibition of human HOP62 cells assessed as cell growth at 10^-5 M after 48 hrs by sulforhodamine B assay relative to control; assay type: functional; conditions: HOP-62, 48 h, read-out: Activity; method in brief: as §2
NCI-H522 = assay: Growth inhibition of human NCI-H522 cells assessed as cell growth at 10^-5 M after 48 hrs by sulforhodamine B assay relative to control; assay type: functional; conditions: NCI-H522, 48 h, read-out: Activity; method in brief: as §2
Cathepsin K = molecular target: T1, Cathepsin K (Homo sapiens, UniProt P43235); assay: Inhibition of human cathepsin K
T1 sequence (P43235 whole entry): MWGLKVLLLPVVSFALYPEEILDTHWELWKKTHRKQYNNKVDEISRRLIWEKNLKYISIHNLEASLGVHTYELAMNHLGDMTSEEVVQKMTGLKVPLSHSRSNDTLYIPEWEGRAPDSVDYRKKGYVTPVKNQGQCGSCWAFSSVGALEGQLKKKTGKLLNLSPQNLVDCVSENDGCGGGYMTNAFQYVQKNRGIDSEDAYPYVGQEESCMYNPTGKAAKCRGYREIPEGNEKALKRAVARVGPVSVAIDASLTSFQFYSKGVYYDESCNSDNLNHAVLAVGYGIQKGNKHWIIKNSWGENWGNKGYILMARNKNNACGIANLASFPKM

SF-295 = assay: Growth inhibition of human SF295 cells assessed as cell growth at 10^-5 M after 48 hrs by sulforhodamine B assay relative to control; assay type: functional; conditions: SF-295, 48 h, read-out: Activity; method in brief: as §2

`CC(=O)N1CCN(C(=O)Cn2c(-c3ccccc3)csc2=N)CC1` showed a growth at 10 µM (UACC-257) of 98.5%, a growth at 10 µM (SF-539) of 91.6% and a growth at 10 µM (DU-145) of 112%. It also gave a growth at 10 µM (M14) of 97%, a growth at 10 µM (SW-620) of 109% and a growth at 10 µM (ACHN) of 89.5%. It also gave a growth at 10 µM (MDA-MB-468) of 94.6%, a growth at 10 µM (UACC-62) of 89.6% and a growth at 10 µM (SR) of 88.7%. It also gave a growth at 10 µM (TK-10) of 138%, a growth at 10 µM (MCF7) of 94.8% and a growth at 10 µM (SK-MEL-28) of 101%. It also gave a growth at 10 µM (OVCAR-4) of 96.9%, a growth at 10 µM (NCI-H460) of 110% and a growth at 10 µM (HOP-62) of 85.3%. The growth at 10 µM (NCI-H522) was 81.3% and the pKi (Cathepsin K) was 4.66.

Work on `CN1CCN(C(=O)Cn2c(-c3ccc(Cl)cc3)csc2=N)CC1` yielded a growth at 10 µM (UACC-257) of 104%, a growth at 10 µM (SF-539) of 100% and a growth at 10 µM (DU-145) of 99%. The growth at 10 µM (M14) was 98.9%, the growth at 10 µM (SW-620) was 102% and the growth at 10 µM (ACHN) was 98.6%. It also gave a growth at 10 µM (MDA-MB-468) of 96.8%, a growth at 10 µM (UACC-62) of 90.2% and a growth at 10 µM (SR) of 78.5%. For the same compound, the growth at 10 µM (TK-10) was 85.7%, the growth at 10 µM (MCF7) was 92.2% and the growth at 10 µM (SK-MEL-28) was 107%. It also gave a growth at 10 µM (OVCAR-4) of 90.5%, a growth at 10 µM (NCI-H460) of 101% and a growth at 10 µM (HOP-62) of 101%. It also gave a growth at 10 µM (NCI-H522) of 86.7% and a pKi (Cathepsin K) of 5.34.

Compound `Cc1ccc(-c2csc(=N)n2CC(=O)N2CCOCC2)cc1` has a growth at 10 µM (UACC-257) of 103%, a growth at 10 µM (SF-539) of 100% and a growth at 10 µM (DU-145) of 108%. The growth at 10 µM (M14) was 110%, the growth at 10 µM (SW-620) was 114% and the growth at 10 µM (ACHN) was 97.5%. It also gave a growth at 10 µM (MDA-MB-468) of 106%, a growth at 10 µM (UACC-62) of 98.1% and a growth at 10 µM (SR) of 96.2%. For the same compound, the growth at 10 µM (TK-10) was 126%, the growth at 10 µM (SF-295) was 83.6% and the growth at 10 µM (MCF7) was 97.8%. The growth at 10 µM (SK-MEL-28) was 108%, the growth at 10 µM (OVCAR-4) was 102% and the growth at 10 µM (NCI-H460) was 108%. For the same compound, the growth at 10 µM (HOP-62) was 112%, the growth at 10 µM (NCI-H522) was 93% and the pKi (Cathepsin K) was 4.29.

Compound `CN1CCN(C(=O)Cn2c(-c3ccccc3)csc2=N)CC1` has a growth at 10 µM (UACC-257) of 106%, a growth at 10 µM (SF-539) of 98.7% and a growth at 10 µM (DU-145) of 104%. The growth at 10 µM (M14) was 94.2%, the growth at 10 µM (SW-620) was 96.1% and the growth at 10 µM (ACHN) was 81.2%. It also gave a growth at 10 µM (MDA-MB-468) of 97.6%, a growth at 10 µM (UACC-62) of 85.9% and a growth at 10 µM (SR) of 74.1%. For the same compound, the growth at 10 µM (TK-10) was 140%, the growth at 10 µM (SF-295) was 65.9% and the growth at 10 µM (MCF7) was 81.4%. The growth at 10 µM (SK-MEL-28) was 100%, the growth at 10 µM (OVCAR-4) was 88.4% and the growth at 10 µM (NCI-H460) was 99.1%. It also gave a growth at 10 µM (HOP-62) of 88.9%, a growth at 10 µM (NCI-H522) of 82.3% and a pKi (Cathepsin K) of 5.21.

Compound `N=c1scc(-c2ccccc2)n1CC(=O)N1CCOCC1` has a growth at 10 µM (UACC-257) of 111%, a growth at 10 µM (SF-539) of 98.8% and a growth at 10 µM (DU-145) of 107%. For the same compound, the growth at 10 µM (M14) was 100%, the growth at 10 µM (SW-620) was 98% and the growth at 10 µM (ACHN) was 88%. It also gave a growth at 10 µM (MDA-MB-468) of 98.4%, a growth at 10 µM (UACC-62) of 92.5% and a growth at 10 µM (SR) of 86.7%. For the same compound, the growth at 10 µM (TK-10) was 132%, the growth at 10 µM (MCF7) was 89.5% and the growth at 10 µM (SK-MEL-28) was 112%. It also gave a growth at 10 µM (OVCAR-4) of 97.3%, a growth at 10 µM (NCI-H460) of 105% and a growth at 10 µM (HOP-62) of 90%. For the same compound, the growth at 10 µM (NCI-H522) was 94.2% and the pKi (Cathepsin K) was 4.30.

For `N=c1scc(-c2ccc(Cl)cc2)n1CC(=O)N1CCOCC1`, the growth at 10 µM (UACC-257) was 94.7%, the growth at 10 µM (SF-539) was 95.8% and the growth at 10 µM (DU-145) was 104%. It also gave a growth at 10 µM (M14) of 92.2%, a growth at 10 µM (SW-620) of 103% and a growth at 10 µM (ACHN) of 99.4%. The growth at 10 µM (MDA-MB-468) was 95.5%, the growth at 10 µM (UACC-62) was 83.2% and the growth at 10 µM (SR) was 72.7%. It also gave a growth at 10 µM (TK-10) of 85.9%, a growth at 10 µM (MCF7) of 86.8% and a growth at 10 µM (SK-MEL-28) of 97.1%. For the same compound, the growth at 10 µM (OVCAR-4) was 82.2%, the growth at 10 µM (NCI-H460) was 99.3% and the growth at 10 µM (HOP-62) was 98.5%. For the same compound, the growth at 10 µM (NCI-H522) was 79.5% and the pKi (Cathepsin K) was 4.35.
